Screening results from PubChem.
GSK3B inh: inhibitors of human GSK3beta kinase. activity score (negative = inhibition), % at 10 µM. P49841. AID 2097. 0.038% of 300,000 active. GST-GSK3beta kinase, ADP-Glo luminescence, 60 min; active compounds read low;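 active = more than half of replicate wells score below -50%, meaning over 50% inhibition versus plate controls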;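 note: 0% = median DMSO wells and -100% = median GW8510 positive control wells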
Target sequence (P49841 whole entry, looked up): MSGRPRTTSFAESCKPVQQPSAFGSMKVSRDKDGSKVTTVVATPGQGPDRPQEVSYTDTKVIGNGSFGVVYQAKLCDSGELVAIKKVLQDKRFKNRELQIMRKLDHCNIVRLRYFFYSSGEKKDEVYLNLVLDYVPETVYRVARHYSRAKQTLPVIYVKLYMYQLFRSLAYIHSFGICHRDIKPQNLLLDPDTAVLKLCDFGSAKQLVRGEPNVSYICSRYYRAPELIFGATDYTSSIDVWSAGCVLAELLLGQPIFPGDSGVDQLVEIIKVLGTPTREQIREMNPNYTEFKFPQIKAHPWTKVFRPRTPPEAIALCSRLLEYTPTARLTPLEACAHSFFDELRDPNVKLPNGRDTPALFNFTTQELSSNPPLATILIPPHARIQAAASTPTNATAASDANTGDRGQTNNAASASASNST
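Assay system: GST-tagged human GSK3beta kinase, cell-free; Input: 1.6 ng GSK3beta; Medium: Tris/MgCl2 kinase buffer; Timing: 60 min enzyme reaction, room temperature; Signal: ADP-Glo luminescence quantifying ADP generated by kinase; Evaluation: score relative to plate controls; Benchmarks: DMSO neutral wells and GW8510 at 20 µM as positive.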
Dyrk1A ADPGlo: Dyrk1A (rat) kinase inhibition | Q63470 | ADP-Glo luminescence, NFATc1 peptide | inhibition, % at 12.5 µM | 0.43% of 310,000 active | AID 504441; in the data active = inhibition above about 50%;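 note: plate controls were vehicle with enzyme for no effect and no enzyme for full effect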
STK33 kinase inh: blocks human STK33 kinase activity | Q9BYT3 | purified STK33, MBP phosphorylation, ADP-Glo luminescence | inhibition, % at 10 µM | 0.073% of 320,000 active | AID 2661;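 active = inhibition at or above 25%, using the most active replicate where run in duplicate; inactive = inhibition below 25%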
CDK5 inh: blocks human CDK5/p35 kinase activity; Recombinant CDK5/p35, ADP-Glo luminescence, 60 min; inhibition, % at 10 µM; Q00535+Q15078; 0.01% of 330,000 active; AID 488839;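 active = highest replicate inhibition of at least 50% and at least 75% of replicates reaching 50%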;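 note: plate controls were DMSO neutral control for no effect and GW8510 at 10 µM for full effect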
GSK3 alpha inh: human GSK-3 alpha kinase inhibition. P49840. 0.1% of 320,000 active. ADP-Glo luminescence, 60 min. inhibition, % at 10 µM;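 active = more than half of replicates show inhibition above 20%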;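 note: GST-tagged GSK-3 alpha with peptide substrate and 25 µM ATP; 0% = DMSO neutral wells and 100% = GW8510 positive control wells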
ADP-Glo artifact: counter-screen for Dyrk1A inhibitors: ADP-Glo luciferase artifacts | 1,300 tested, under 10 active | AID 588348 | shares compounds with Dyrk1A ADPGlo | ADP-Glo luciferase artifact assay, no Dyrk1A, luminescence | AC50, µM (series often up to 12 µM), without a hit: at the top dose activity change, negative = inhibition;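 active = fitted half-maximal dose AC50 no more than ten times the top valid tested dose, with luminescence dropping as dose rises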
* marks the source's active call; other numbers are inactive results; . = no result given; ! = a repeat was not active. This is one part of a sample in which hits are shown more often than they occur.

SMILES | GSK3B inh | Dyrk1A ADPGlo | STK33 kinase inh | CDK5 inh | GSK3 alpha inh | ADP-Glo artifact
O=C1SC(c2ccccc2)=C/C1=C\N1CCCCC1 | 2 | 68* | 2 | -1 | 6 | 8%
c1cncc(-c2ccc3[nH]ccc3c2)c1 | . | 55* | 2 | 0 | -2 | 7%
CC(=O)COc1cc2c(-c3cc4ccccc4o3)cc(=O)oc2cc1C | -3 | -2 | 2 | -1 | -2 | .
COc1ccc2cc3cc(C(=O)NCC4CCCO4)oc3nc2c1 (centres undefined) | 2 | 54* | 1 | 2 | 3 | 10%
O=C(O)c1cc(N/N=C/c2c(O)ccc3ccccc23)ccc1Cl | 1 | 73* | 44* | -1 | 3 | 8%
C#CCOCCOCCOCCNc1nc(N2CCN(C(=O)CCCCCCCCCCNC(=O)[C@H](CO)n3cc(CCCCCN)nn3)CC2)nc(N2CCN(C(=O)CCCCCCCCCCNC(=O)[C@H](CCCN=C(N)N)n3cc(C[C@@H](C)CC)nn3)CC2)n1 | . | . | 21 | . | 24 | .
CCN(CC)C(=O)Oc1ccc2c(c1)O/C(=C\c1ccco1)C2=O | -1 | 53* | -3 | 0 | -2 | 8%
COc1ccc(OC)c(S(=O)(=O)CC(O)CS(=O)(=O)c2ccccc2)c1 (centres undefined) | 3 | -1 | 0 | -1 | -1 | .
CCC(=O)Oc1ccc2c(c1)O/C(=C\c1ccco1)C2=O | 0 | 18 | -2 | 3 | 0 | .
CCc1ncc(/C=C2\C(=O)Nc3ccccc32)[nH]1 | -3 | 57* | 49* | 11 | 9 | 6%
CSc1cccc(NC(=O)c2c(Cl)cnn2C)c1 | -1 | 53* | 1 | 0 | 1 | 9%
O=C(Nc1cc(S(=O)(=O)N2CCOCC2)ccc1Cl)c1cc([N+](=O)[O-])ccc1Cl | . | -2 | 0 | 1 | -4 | .
COc1ccc2c(Cl)c(C(=O)N/N=C/c3cccnc3)sc2c1 | 5 | 64* | 0 | 1 | 13 | 10%
Cc1cc(C)c(S(=O)(=O)/N=C2\C=C(NS(=O)(=O)c3ccccc3)C(=O)c3ccccc32)c(C)c1 | 0 | 7 | 1 | 3 | 0 | .
COc1cc2c(C#N)c(N3CCCC3)nc(N)c2c(N)n1 | -6 | 53*! | 0 | 0 | 5 | 12%
Nc1c(C(=O)O)ccc2c1C(=O)c1ccccc1C2=O | -21 | 88* | 52* | 4 | 58* | 7%
Cc1ccc(N2CC(C(=O)N/N=C/c3c(F)cccc3Cl)CC2=O)cc1 (centres undefined) | 0 | 1 | 0 | 1 | -1 | .
COc1c(O)ccc(/C=C(\C#N)c2nc3ccccc3[nH]2)c1[N+](=O)[O-] | 1 | 73* | 12 | . | 21 | 8%
O=C1C(Nc2ccc(O)cc2)=C/C(=N/S(=O)(=O)c2cccs2)c2ccccc21 | -7 | 70* | . | 10 | . | 4%
CC(=NCc1cccnc1)C1=C(O)c2ccccc2C1=O | -7 | 51* | 5 | 4 | 10 | 9%
CC(/C=C1\SC(=Nc2cccnc2)NC1=O)=C\c1ccccc1 | 0 | . | -1 | -3 | 10 | .
c1nc2sc3c(c2c2nnnn12)CCC3 | -1 | 10 | 2 | 2 | 5 | .
Cc1cc(C)c2c(=O)[nH]c(SCC(=O)c3ccc(C)c(C)c3)nc2n1 | -28 | 0 | 1 | 1 | -2 | .
COc1ccc(C(=O)NCC2CCCO2)cc1 (centres undefined) | 1 | 1 | 0 | 2 | -2 | .
O=[N+]([O-])c1nc2ccccc2[nH]1 | . | -1 | . | -3 | . | .
SMILES | GSK3B inh | Dyrk1A ADPGlo | STK33 kinase inh | CDK5 inh | GSK3 alpha inh | ADP-Glo artifact
C=CCOc1ccc(/C=C2\SC(=Nc3cccnc3)NC2=O)cc1 | 2 | 61* | 0 | -3 | -1 | 8%
COc1ccc2c(c1)CCc1cn3nc(C)cc3nc1-2 | -2 | 81* | 7 | 6 | . | 10%
O=C(Nc1nc2ccccc2s1)c1ccc(OCC2CCCO2)cc1 (centres undefined) | -2 | 57* | 0 | 1 | 0 | 9%
O=c1cc[nH]c2ccc(OC(F)(F)F)cc12 | 0 | 24 | 0 | 1 | 2 | .
CC(CN1CCN(Cc2ccccc2)CC1)OC(=O)c1ccco1 (centres undefined) | -3 | 2 | -2 | 0 | 0 | .
O=C(Nc1cccnc1)c1scc2c1OCCO2 | -15 | 52* | 4 | 5 | 35 | 10%
Cc1ccc(SCC(=O)NNC(=O)c2ccccc2)c(C)c1 | 0 | 12 | -2 | 0 | 0 | .
NC1=NC(=Nc2cccc(S(N)(=O)=O)c2)c2ccccc21 | 2 | -5 | 0 | -2 | 2 | .
Cc1cc2oc3cc(NCCC4CCCN4C)ccc3c(=O)c2cc1C (centres undefined) | -3 | 22 | 6 | 3 | 4 | .
CC(C)=CCc1c(O)ccc2c1OC(c1ccc(O)c(O)c1)CC2=O (centres undefined) | -50* | 64* | 3 | -1 | 76* | 10%
OCC[C@H]1C[C@@H](O)[C@H](O)[C@@]2(CCc3ccccc3CO2)O1 | . | -13 | 1 | -4 | -2 | .
O=C(Nc1cccc(-c2nc3cccnc3s2)c1)c1cccnc1Cl | 2 | 62* | 4 | -1 | 40 | 8%
COc1cccc(NC(=O)Nc2ccc3c(c2)N(C)C(=O)CS3)c1 | 1 | 50* | 0 | 1 | -1 | 8%
O=C(N/N=C/c1cccc(O)c1)N/N=C/c1cccc(O)c1 | -14 | 54* | 3 | -1 | 19 | 8%
CCOc1ccccc1/C=N/NC(=O)c1nnn(-c2nonc2N)c1CN1CCC(C)CC1 | 2 | -3 | 0 | 1 | 44 | .
CC(=O)Nc1ccc(SCc2c(C)noc2C)cc1 | 3 | 3 | -2 | 0 | 0 | .
CC(Cc1n[nH]c(=S)o1)c1ccccc1 (centres undefined) | 6 | -4 | 0 | -1 | -5 | .
COc1cc(/C=C2/SC(=O)NC2=O)ccc1Oc1ccc([N+](=O)[O-])cc1[N+](=O)[O-] | -1 | 80* | 2 | 1 | -4 | 9%
CCSc1nnc(SCC(=O)Nc2cc(C)on2)s1 | . | -5 | -1 | 2 | -2 | .
CNC(=S)N/N=C/c1ccc(-c2cccc(C(=O)O)c2)o1 | -4 | 62* | 1 | 0 | 4 | 9%
COc1cccc(Nc2ncnc3sc(C)cc23)c1 | -1 | 77* | 0 | 17 | -11 | 11%
Fc1ccccc1-c1nc(-c2ccc(-c3nn[nH]n3)cc2)no1 | . | 59* | 13 | 3 | -2 | 2%
COc1ccc(C(=O)N2CCCC(Nc3ccc(F)cc3)C2)c(OC)c1 (centres undefined) | 1 | 4 | 0 | 0 | -2 | .
CC(O)c1nc2ccc(C(=O)O)cc2[nH]1 (centres undefined) | -2 | 1 | 0 | -6 | -1 | .
O=C1OCc2cccc3cccc1c23 | 2 | 51* | 1 | 0 | 2 | 8%
